The source of these data is ChEMBL document CHEMBL1641514, “Drug metabolism-based design, synthesis, and bioactivities of 1-(2,6-dimethylphenoxy)-2-(3,4-dimethoxyphenylethylamino)propane hydrochloride (DDPH) analogs as α₁-adrenoceptors antagonists” (Bioorg Med Chem, 2011).

For assay [1], the system named is Rattus norvegicus. In words: Antihypertensive activity in Sprague-Dawley rat assessed as change in diastolic arterial pressure at 5 mg/kg, iv.
The subject of assay [2] is Rattus norvegicus. In words: Antihypertensive activity in Sprague-Dawley rat assessed as change in systolic arterial pressure at 5 mg/kg, iv.
For assay [3], the system named is Rattus norvegicus. The assay is described as follows: Antihypertensive activity in Sprague-Dawley rat assessed as change in heart rate at 5 mg/kg, iv.
The target of assay [4] is T1, Adrenergic receptor alpha-1 (Rattus norvegicus, UniProt P15823+P23944+P43140).
T1 sequence (P15823 whole entry): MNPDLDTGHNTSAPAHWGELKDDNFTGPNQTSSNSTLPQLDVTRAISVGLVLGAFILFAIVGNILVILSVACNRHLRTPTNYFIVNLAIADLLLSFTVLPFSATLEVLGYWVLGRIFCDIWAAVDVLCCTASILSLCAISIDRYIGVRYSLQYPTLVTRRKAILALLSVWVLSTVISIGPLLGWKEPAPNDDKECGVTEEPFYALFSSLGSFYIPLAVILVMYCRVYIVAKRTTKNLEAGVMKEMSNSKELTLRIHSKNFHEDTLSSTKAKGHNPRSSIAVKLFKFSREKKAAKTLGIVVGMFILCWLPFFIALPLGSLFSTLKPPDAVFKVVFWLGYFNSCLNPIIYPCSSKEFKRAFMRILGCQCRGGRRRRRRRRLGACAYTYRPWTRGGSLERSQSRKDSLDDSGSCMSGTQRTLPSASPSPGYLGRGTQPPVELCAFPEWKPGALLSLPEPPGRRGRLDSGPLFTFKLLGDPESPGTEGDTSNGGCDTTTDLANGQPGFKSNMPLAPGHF
T1 sequence (P23944 whole entry): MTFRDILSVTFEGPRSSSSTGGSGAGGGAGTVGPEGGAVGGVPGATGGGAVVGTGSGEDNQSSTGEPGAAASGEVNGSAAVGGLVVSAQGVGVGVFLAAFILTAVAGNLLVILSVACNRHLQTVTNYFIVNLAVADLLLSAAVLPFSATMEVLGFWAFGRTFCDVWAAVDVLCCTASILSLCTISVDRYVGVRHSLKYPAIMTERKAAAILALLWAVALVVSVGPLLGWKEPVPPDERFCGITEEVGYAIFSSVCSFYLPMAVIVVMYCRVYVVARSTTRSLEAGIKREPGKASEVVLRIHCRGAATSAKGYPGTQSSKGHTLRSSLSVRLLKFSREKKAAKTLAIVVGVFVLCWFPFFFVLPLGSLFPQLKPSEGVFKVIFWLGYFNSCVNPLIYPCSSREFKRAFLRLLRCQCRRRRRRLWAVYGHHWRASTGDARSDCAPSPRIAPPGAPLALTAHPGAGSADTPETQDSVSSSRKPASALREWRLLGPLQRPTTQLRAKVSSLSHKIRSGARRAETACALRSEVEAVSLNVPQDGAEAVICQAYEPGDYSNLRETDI
T1 sequence (P43140 whole entry): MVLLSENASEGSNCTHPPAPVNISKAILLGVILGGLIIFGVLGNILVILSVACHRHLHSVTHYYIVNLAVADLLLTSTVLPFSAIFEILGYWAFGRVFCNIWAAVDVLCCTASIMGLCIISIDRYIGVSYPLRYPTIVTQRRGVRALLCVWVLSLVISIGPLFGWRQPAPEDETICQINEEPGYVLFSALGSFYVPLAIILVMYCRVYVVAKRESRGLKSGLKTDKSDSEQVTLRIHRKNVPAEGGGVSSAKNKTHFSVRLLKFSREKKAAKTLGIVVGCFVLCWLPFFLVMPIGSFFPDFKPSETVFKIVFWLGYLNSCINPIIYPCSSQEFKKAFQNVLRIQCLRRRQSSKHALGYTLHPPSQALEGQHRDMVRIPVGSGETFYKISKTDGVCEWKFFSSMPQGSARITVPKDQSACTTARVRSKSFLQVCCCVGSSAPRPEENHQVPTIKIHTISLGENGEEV
The assay is described as follows: Antagonist activity at alpha1 adrenergic receptor in Sprague-Dawley rat anococcygeus smooth muscle assessed as inhibition of phenylepinephrine-induced muscle contraction treated 20 mins before phenylepinephrine challenge. It is filed as functional. Summed up: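 Male Sprague–Dawley rats (300–350 g) killed by cervical dislocation. Anococcygeus muscle mounted in a 20 mL bath of Krebs solution (pH 7.4), 37 °C, gassed with 5% CO₂/95% O₂. Resting tension 1.0 g. Equilibrated 1 h with Krebs renewal every 20 min. Cocaine, hydrocortisone and propranolol then added. pA₂ read out.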

The test system of assay [5] is Rattus norvegicus. The assay is described as follows: Antihypertensive activity in Sprague-Dawley rat assessed as time duration of hypotensive response at 5 mg/kg, iv.
Assay [6] has as its system Rattus norvegicus. The assay is described as follows: Antihypertensive activity in Sprague-Dawley rat assessed as change in mean arterial pressure at 5 mg/kg, iv.

With `COc1ccc(CCNC(C)COc2c(C)cc(C#N)cc2C)cc1O.Cl` (configuration not stated), the Activity in the assay on Rattus norvegicus [1] is recorded as -14.2%; in the assay on Rattus norvegicus [2] it was -8.2%; in the assay with Rattus norvegicus [3], -6.4%; in the assay with Rattus norvegicus [6], -11%. Moreover, the pA2 in assay [4] is listed as 5.61. Besides, the Time in the assay with Rattus norvegicus [5] amounted to 4 min.
Regarding `COc1cc(CCNC(C)COc2c(C)cc(Cl)cc2C)ccc1O.Cl` (configuration not stated), the Activity with Rattus norvegicus [1] is listed as -25.1%; with Rattus norvegicus [2], -12.1%; with Rattus norvegicus [3] it was -6.6%; with Rattus norvegicus [6], -20.2%. In addition, the pA2 in assay [4] came to 8.6. Besides, in the assay on Rattus norvegicus [5], the Time was 61 min.
On to `COc1ccc(CCNC(C)COc2c(C)cc(Cl)cc2C)cc1OC.Cl` (configuration not stated), for which the Activity is -18.5% in the assay on Rattus norvegicus [1], -13.3% in the assay with Rattus norvegicus [2], -8.78% in the assay on Rattus norvegicus [3] and -15.9% in the assay on Rattus norvegicus [6]. The pA2 in assay [4] is on record as 8.18. Further, the Time in the assay with Rattus norvegicus [5] was determined as 34 min.
On to `COc1ccc(CCNC(C)COc2c(C)cc(Br)cc2C)cc1OC.Cl` (configuration not stated), for which the Activity in the assay on Rattus norvegicus [1] is recorded as -7.8%; in the assay with Rattus norvegicus [2], -9.2%; with Rattus norvegicus [3], -8.3%; with Rattus norvegicus [6] it was -8.5%. Besides, the pA2 in assay [4] is recorded as 6.93. The Time with Rattus norvegicus [5] came out at 12 min.
Take `COc1cc(CCNC(C)COc2c(C)cc(Br)cc2C)ccc1O.Cl` (configuration not stated): the Activity in the assay with Rattus norvegicus [1] is given as -19.1%; in the assay on Rattus norvegicus [2], -7.6%; with Rattus norvegicus [3], -1.7%; with Rattus norvegicus [6], -15.5%. Further, in assay [4], the pA2 was 9.94. In addition, the Time with Rattus norvegicus [5] is reported as 23 min.
For the molecule `COc1ccc(CCNC(C)COc2c(C)cc(Br)cc2C)cc1O.Cl` (configuration not stated), the Activity is given as -12.8% in the assay on Rattus norvegicus [1], -3.5% in the assay on Rattus norvegicus [2], -2.3% in the assay on Rattus norvegicus [3] and -7.5% with Rattus norvegicus [6]. Besides, in assay [4], the pA2 is given as 7.02. The Time with Rattus norvegicus [5] is 4 min.
On to `COc1ccc(CCNC(C)COc2c(C)ccc(C)c2C)cc1OC.Cl` (configuration not stated), for which the Activity with Rattus norvegicus [1] is recorded as -34.2%; in the assay on Rattus norvegicus [2], -17.4%; with Rattus norvegicus [3], -16.6%; in the assay on Rattus norvegicus [6], -27.1%. In addition, in assay [4], the pA2 came out at 7.71. Further, the Time with Rattus norvegicus [5] came to 57 min.
As for `COc1cc(CCNC(C)COc2c(C)ccc(C)c2C)ccc1O.Cl` (configuration not stated), the Activity is -20.5% in the assay with Rattus norvegicus [1], -7.9% in the assay with Rattus norvegicus [2], -0.96% in the assay with Rattus norvegicus [3] and -14.6% in the assay on Rattus norvegicus [6]. The pA2 in assay [4] is given as 8.02. Further, the Time in the assay on Rattus norvegicus [5] was 80 min.
Take `COc1cc(CCNC(C)COc2c(C)cc(C)cc2C)ccc1O.Cl` (configuration not stated): the Activity is reported as -48.99% in the assay with Rattus norvegicus [1], -36.45% with Rattus norvegicus [2], -23.52% in the assay with Rattus norvegicus [3] and -45.92% with Rattus norvegicus [6]. Also, in assay [4], the pA2 came to 8.86. Moreover, the Time with Rattus norvegicus [5] came out at 205 min.
In the case of `COc1ccc(CCNC(C)COc2c(C)cc(C)cc2C)cc1OC.Cl` (configuration not stated), the Activity is reported as -28.23% with Rattus norvegicus [1], -19.03% with Rattus norvegicus [2], -16.3% in the assay with Rattus norvegicus [3] and -27.86% in the assay on Rattus norvegicus [6]. In addition, the pA2 in assay [4] came out at 7.25. The Time with Rattus norvegicus [5] is reported as 33 min.
For the molecule `COc1cc(CCNC(C)COc2c(C)cc(C#N)cc2C)ccc1O.Cl` (configuration not stated), the Activity in the assay with Rattus norvegicus [1] is given as -29.61%; in the assay with Rattus norvegicus [2], -17.3%; with Rattus norvegicus [3], -2.33%; with Rattus norvegicus [6], -24.9%. The pA2 in assay [4] was found to be 6.65. Also, in the assay on Rattus norvegicus [5], the Time amounted to 6 min.
On to `COc1ccc(CCNC(C)COc2c(C)cccc2C)cc1OC.Cl` (configuration not stated), for which the Activity is reported as -26% with Rattus norvegicus [1], -19.79% in the assay on Rattus norvegicus [2], -16.04% in the assay on Rattus norvegicus [3] and -30.4% in the assay with Rattus norvegicus [6]. The pA2 in assay [4] turned out to be 8.07. The Time with Rattus norvegicus [5] was determined as 120 min.
